In ChEMBL document CHEMBL4354820, “Optimizing Targeted Inhibitors of P-Glycoprotein Using Computational and Structure-Guided Approaches” (J Med Chem, 2019):

Tests used:
[1] = target: T1, P-glycoprotein (ABCB1, mouse MDR3) ATPase (Mus musculus, UniProt P21447); experiment: Inhibition of verampil-stimulated ATPase hydrolysis in recombinant mouse MDR3 expressed in Pichia pastoris measured after 30 mins in presence of NADH by coupled enzyme assay (reference value: 100 +/- 8 %); design: scale not given: the % may be the effect or the level left; conditions: recombinant mouse MDR3 (P-gp) expressed in Pichia pastoris
[2] = target: T2, P-glycoprotein (ABCB1, MDR1) ATPase (Homo sapiens, UniProt P08183); experiment: Inhibition of verampil-stimulated ATPase hydrolysis in recombinant human MDR1 expressed in Pichia pastoris measured after 30 mins in presence of NADH by coupled enzyme assay (reference value: 100 +/- 6 %); design: scale not given: the % may be the effect or the level left; conditions: recombinant human MDR1 (P-gp) expressed in Pichia pastoris
[3] = tested on: P-glycoprotein 1 Abcb1a (Mus musculus); experiment: Inhibition of 2',3'-(2,2,5,5,-tetramethyl-3-pyrroline-l-oxyl-3-carboxylic acid ester)ATP interaction with mouse MDR3 P-gp expressed in Escherichia coli BL21 (DE3) assessed as reduction in ATP binding from 2 to 1 of nucleotide to mol of protein by ESR analysis (reference value: 1.8 +/- 0.1)
[4] = target: T3, ATP-dependent translocase ABCB1 (Homo sapiens, UniProt P08183); experiment: Ratio of inhibition of P-gp overexpressed in human DU145-TxR cells assessed as increase in intracellular compound accumulation after 2.5 hrs in presence of tariquidar by LC-MS/MS analysis to Inhibition of P-gp overexpressed in human DU145-TxR cells assessed as decrease in intracellular compound accumulation after 2.5 hrs in absence of tariquidar by LC-MS/MS analysis; type: cell-based
How it was run: (§1)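 P-gp-overexpressing DU145TXR cells exposed to test compounds with or without tariquidar. Intracellular compound measured by LC–MS/MS, with daunorubicin as a transported-substrate control. Ratio is accumulation with tariquidar divided by accumulation without.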

[5] = target: T3, ATP-dependent translocase ABCB1; experiment: Reversal of P-gp mediated multidrug resistance in human DU145-TxR cells overexpressing P-gp assessed as potentiation of paclitaxel-induced cytotoxicity by measuring fold reduction paclitaxel IC50 at 3 uM after 48 hrs by MTT assay relative to paclitaxel alone; type: cell-based
How it was run: (§2)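 DU145TXR cells seeded at 3000 per well, 24 h later treated 48 h with paclitaxel alone or with 3, 5, 7 or 10 μM inhibitor in complete medium (DMSO vehicle). MTT 4 h, formazan dissolved in DMSO, A570 read, background subtracted, viability relative to DMSO. IC50 by four-parameter nonlinear fit; eight replicates, at least two experiments. Fold values compare paclitaxel alone or with parent inhibitor.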

[6] = target: T3, ATP-dependent translocase ABCB1; experiment: Reversal of P-gp mediated multidrug resistance in human DU145-TxR cells overexpressing P-gp assessed as potentiation of paclitaxel-induced cytotoxicity by measuring fold reduction paclitaxel IC50 at 10 uM after 48 hrs by MTT assay relative to paclitaxel alone; type: cell-based; how it was run: as §2
[7] = target: T3, ATP-dependent translocase ABCB1; experiment: Reversal of P-gp mediated multidrug resistance in human DU145-TxR cells overexpressing P-gp assessed as potentiation of paclitaxel-induced cytotoxicity by measuring fold reduction paclitaxel IC50 at 10 uM after 48 hrs by MTT assay relative to parent compound; type: cell-based; how it was run: as §2
[8] = target: T3, ATP-dependent translocase ABCB1; experiment: Reversal of P-gp mediated multidrug resistance in human DU145-TxR cells overexpressing P-gp assessed as potentiation of paclitaxel-induced cytotoxicity by measuring fold reduction paclitaxel IC50 at 5 uM after 48 hrs by MTT assay relative to paclitaxel alone; type: cell-based; how it was run: as §2
[9] = target: P-glycoprotein 1 Abcb1a (Mus musculus); experiment: Inhibition of spin-labelled adenine nucleotide interaction with mouse MDR3 P-gp expressed in Escherichia coli BL21 (DE3) assessed as apparent dissociation constant by ESR analysis (reference value: 36.5 +/- 3.6 uM)
[10] = target: T1, P-glycoprotein (ABCB1, mouse MDR3) ATPase; experiment: Effect on basal ATPase hydrolysis of recombinant mouse MDR3 expressed in Pichia pastoris measured after 30 mins in presence of NADH by coupled enzyme assay (reference value: 100 +/- 7 %); design: scale not given: the % may be the effect or the level left; conditions: recombinant mouse MDR3 (P-gp) expressed in Pichia pastoris, read-out: Activity
[11] = target: T2, P-glycoprotein (ABCB1, MDR1) ATPase; experiment: Effect on basal ATPase hydrolysis of recombinant human MDR1 expressed in Pichia pastoris measured after 30 mins in presence of NADH by coupled enzyme assay (reference value: 100 +/- 5 %); design: scale not given: the % may be the effect or the level left; conditions: recombinant human MDR1 (P-gp) expressed in Pichia pastoris, read-out: Activity
[12] = target: T3, ATP-dependent translocase ABCB1; experiment: Inhibition of P-gp overexpressed in human DU145-TxR cells assessed as increase in cellular accumulation of calcein AM at 2 uM preincubated for 6 hrs followed by calcein AM addition by fluorescence imaging analysis; type: cell-based
How it was run: (§3)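 Confluent DU145TXR monolayers in phenol red-free RPMI 1640 given 2 μM inhibitor (DMSO vehicle) and 1 μg mL−1 calcein AM, either added together or after a 6 h inhibitor-only preincubation at 37 °C. Calcein fluorescence (ex 485 / em 535 nm) read over 60 min at 20 min intervals. Six replicates, at least two independent experiments.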

[13] = target: T3, ATP-dependent translocase ABCB1; experiment: Reversal of P-gp mediated multidrug resistance in human DU145-TxR cells overexpressing P-gp assessed as potentiation of paclitaxel-induced cytotoxicity by measuring fold reduction paclitaxel IC50 at 7 uM after 48 hrs by MTT assay relative to parent compound; type: cell-based; how it was run: as §2
[14] = target: T3, ATP-dependent translocase ABCB1; experiment: Reversal of P-gp mediated multidrug resistance in human DU145-TxR cells overexpressing P-gp assessed as potentiation of paclitaxel-induced cytotoxicity by measuring fold reduction paclitaxel IC50 at 7 uM after 48 hrs by MTT assay relative to paclitaxel alone; type: cell-based; how it was run: as §2
[15] = target: T3, ATP-dependent translocase ABCB1; experiment: Inhibition of P-gp overexpressed in human DU145-TxR cells assessed as increase in cellular accumulation of calcein AM at 2 uM pretreated followed by calcein AM addition by fluorescence imaging analysis; type: cell-based; how it was run: as §3
[16] = target: T3, ATP-dependent translocase ABCB1; experiment: Reversal of P-gp mediated multidrug resistance in human DU145-TxR cells overexpressing P-gp assessed as potentiation of paclitaxel-induced cytotoxicity by measuring fold reduction paclitaxel IC50 at 3 uM after 48 hrs by MTT assay relative to parent compound; type: cell-based; how it was run: as §2
[17] = target: T3, ATP-dependent translocase ABCB1; experiment: Reversal of P-gp mediated multidrug resistance in human DU145-TxR cells overexpressing P-gp assessed as potentiation of paclitaxel-induced cytotoxicity by measuring fold reduction paclitaxel IC50 at 5 uM after 48 hrs by MTT assay relative to parent compound; type: cell-based; how it was run: as §2
[18] = target: T1, P-glycoprotein (ABCB1, mouse MDR3) ATPase; experiment: Effect on verampil-mediated ATPase hydrolysis of recombinant mouse MDR3 expressed in Pichia pastoris measured after 30 mins in presence of NADH by coupled enzyme assay (reference value: 100 +/- 8 %); design: scale not given: the % may be the effect or the level left; conditions: recombinant mouse MDR3 (P-gp) expressed in Pichia pastoris, read-out: Activity
[19] = target: T3, ATP-dependent translocase ABCB1; experiment: Inhibition of P-gp overexpressed in human DU145-TxR cells assessed as increase in intracellular compound accumulation after 2.5 hrs in presence of tariquidar by LC-MS/MS analysis; type: cell-based; how it was run: as §1
[20] = target: T2, P-glycoprotein (ABCB1, MDR1) ATPase; experiment: Basal ATPase hydrolysis in recombinant human MDR1 expressed in Pichia pastoris measured after 30 mins in presence of NADH by coupled enzyme assay (reference value: 100 +/- 5 %); design: scale not given: the % may be the effect or the level left; conditions: recombinant human MDR1 (P-gp) expressed in Pichia pastoris
[21] = target: T1, P-glycoprotein (ABCB1, mouse MDR3) ATPase; experiment: Stimulation of verampil-mediated ATPase hydrolysis in recombinant mouse MDR3 expressed in Pichia pastoris measured after 30 mins in presence of NADH by coupled enzyme assay (reference value: 100 +/- 8 %); design: scale not given: the % may be the effect or the level left; conditions: recombinant mouse MDR3 (P-gp) expressed in Pichia pastoris, read-out: Activity

T1 sequence (P21447 whole entry): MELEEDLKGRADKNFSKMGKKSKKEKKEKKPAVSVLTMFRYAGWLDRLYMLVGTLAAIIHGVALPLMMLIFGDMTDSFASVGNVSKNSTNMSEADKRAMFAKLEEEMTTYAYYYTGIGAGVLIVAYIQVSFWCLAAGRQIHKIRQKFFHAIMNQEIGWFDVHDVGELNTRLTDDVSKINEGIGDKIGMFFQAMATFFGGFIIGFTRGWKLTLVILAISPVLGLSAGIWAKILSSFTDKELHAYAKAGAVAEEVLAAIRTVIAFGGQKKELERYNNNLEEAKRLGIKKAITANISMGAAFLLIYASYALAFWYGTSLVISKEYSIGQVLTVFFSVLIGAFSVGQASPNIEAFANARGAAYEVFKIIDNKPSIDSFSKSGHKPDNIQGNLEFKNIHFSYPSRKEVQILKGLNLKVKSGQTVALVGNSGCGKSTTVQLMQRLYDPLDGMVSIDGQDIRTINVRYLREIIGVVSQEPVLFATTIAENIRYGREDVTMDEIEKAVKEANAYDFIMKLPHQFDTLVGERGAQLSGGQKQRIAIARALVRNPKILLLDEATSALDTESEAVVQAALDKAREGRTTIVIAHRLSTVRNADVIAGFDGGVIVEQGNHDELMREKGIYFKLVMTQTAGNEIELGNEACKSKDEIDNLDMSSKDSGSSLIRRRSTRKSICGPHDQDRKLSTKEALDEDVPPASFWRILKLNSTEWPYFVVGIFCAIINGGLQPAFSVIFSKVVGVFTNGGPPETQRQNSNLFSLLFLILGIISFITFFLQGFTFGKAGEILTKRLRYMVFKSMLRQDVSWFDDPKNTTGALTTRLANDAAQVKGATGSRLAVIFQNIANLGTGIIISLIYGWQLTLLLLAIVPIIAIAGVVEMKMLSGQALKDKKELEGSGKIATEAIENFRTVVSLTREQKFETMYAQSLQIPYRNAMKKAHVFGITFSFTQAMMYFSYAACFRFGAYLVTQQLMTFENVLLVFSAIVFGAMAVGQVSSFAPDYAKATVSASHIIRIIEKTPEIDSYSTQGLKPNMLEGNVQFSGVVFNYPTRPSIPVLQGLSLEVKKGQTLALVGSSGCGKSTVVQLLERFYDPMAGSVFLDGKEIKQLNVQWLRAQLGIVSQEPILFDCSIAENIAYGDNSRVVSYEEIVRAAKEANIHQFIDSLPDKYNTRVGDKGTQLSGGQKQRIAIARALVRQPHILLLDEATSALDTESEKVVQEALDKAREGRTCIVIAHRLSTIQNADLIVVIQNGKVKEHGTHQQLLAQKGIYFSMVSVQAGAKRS
T3 sequence (P08183 whole entry): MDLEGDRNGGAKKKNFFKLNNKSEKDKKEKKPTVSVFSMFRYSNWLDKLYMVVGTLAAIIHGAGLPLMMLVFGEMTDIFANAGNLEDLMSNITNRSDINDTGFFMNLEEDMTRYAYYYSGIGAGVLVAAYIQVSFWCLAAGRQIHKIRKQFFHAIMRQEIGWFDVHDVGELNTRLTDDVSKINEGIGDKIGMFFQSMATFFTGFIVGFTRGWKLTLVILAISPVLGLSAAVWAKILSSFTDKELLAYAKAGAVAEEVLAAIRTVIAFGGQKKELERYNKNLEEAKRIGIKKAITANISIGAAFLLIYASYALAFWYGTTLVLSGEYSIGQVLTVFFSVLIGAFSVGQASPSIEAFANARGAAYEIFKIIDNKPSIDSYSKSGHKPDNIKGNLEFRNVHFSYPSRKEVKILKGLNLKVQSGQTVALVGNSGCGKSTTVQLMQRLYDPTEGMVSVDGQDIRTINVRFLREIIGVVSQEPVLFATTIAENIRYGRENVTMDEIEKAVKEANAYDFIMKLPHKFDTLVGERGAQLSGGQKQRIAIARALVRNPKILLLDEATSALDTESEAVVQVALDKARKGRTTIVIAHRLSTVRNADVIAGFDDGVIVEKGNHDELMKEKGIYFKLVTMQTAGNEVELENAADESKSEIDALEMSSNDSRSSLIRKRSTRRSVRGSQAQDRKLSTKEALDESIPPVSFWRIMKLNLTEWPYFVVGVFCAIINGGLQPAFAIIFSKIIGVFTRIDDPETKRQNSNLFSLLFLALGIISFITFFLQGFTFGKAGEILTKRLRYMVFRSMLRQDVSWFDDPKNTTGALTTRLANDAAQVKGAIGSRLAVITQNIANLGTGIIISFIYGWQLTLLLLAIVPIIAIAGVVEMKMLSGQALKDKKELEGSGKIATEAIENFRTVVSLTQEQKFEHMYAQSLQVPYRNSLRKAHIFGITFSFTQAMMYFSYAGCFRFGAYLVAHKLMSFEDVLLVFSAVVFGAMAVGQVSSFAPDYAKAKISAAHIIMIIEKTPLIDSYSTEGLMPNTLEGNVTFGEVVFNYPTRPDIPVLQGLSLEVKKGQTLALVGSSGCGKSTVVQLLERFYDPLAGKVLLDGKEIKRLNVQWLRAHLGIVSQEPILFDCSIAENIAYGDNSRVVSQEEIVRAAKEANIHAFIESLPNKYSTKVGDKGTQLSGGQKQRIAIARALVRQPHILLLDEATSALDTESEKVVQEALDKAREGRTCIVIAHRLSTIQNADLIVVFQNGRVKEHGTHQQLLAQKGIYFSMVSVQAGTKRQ
T2 sequence (P08183 whole entry): as above

| Activity at 0.5 h [1] [%] | Activity at 0.5 h [2] [%] | Activity [3] | Ratio [4] | Kd [9] [µM] | Activity at 0.5 h [10] [%] | Activity at 0.5 h [11] [%] | inhibition (INH) [12] | inhibition (INH) [15] | Activity at 0.5 h [18] [%] | inhibition (INH) [19] | SMILES | fold change (FC) [5] | fold change (FC) [6] | fold change (FC) [7] | fold change (FC) [8] | fold change (FC) [13] | fold change (FC) [14] | fold change (FC) [16] | fold change (FC) [17] | also measured |
| --- | --- | --- | --- | --- | --- | --- | --- | --- | --- | --- | --- | --- | --- | --- | --- | --- | --- | --- | --- | --- |
| – | 59 | 1.9 | 1.3 | 25.7 | 143 | 95 | Active | Active | 98 | Active | Cc1cc(C)c(-c2cc(NC(=O)CSCC(=O)NCc3ccc(F)cc3)n(-c3ccccc3)n2)cc1C | 4.6 | 16 | 0.2 | 5.6 | 0.3 | 11 | 1.4 | 0.5 | – |
| – | 61 | 1.2 | 1.9 | 20.1 | – | 89 | Active | Active | – | Active | COc1cc(NC(=O)CSCC(=O)Nc2cc(-c3cc(C)c(C)cc3C)nn2-c2ccccc2)cc(OC)c1OC | 11 | 30286 | 300 | 1116 | 92 | 3312 | 3.4 | 102 | Activity at 0.5 h [21]: 194% |

The remaining lines, values behind:

| SMILES | Activity at 0.5 h [1] [%] | Activity at 0.5 h [2] [%] | Activity [3] | Ratio [4] | Kd [9] [µM] | Activity at 0.5 h [10] [%] | Activity at 0.5 h [11] [%] | inhibition (INH) [12] | inhibition (INH) [15] | Activity at 0.5 h [18] [%] | inhibition (INH) [19] | fold change (FC) [5] | fold change (FC) [6] | fold change (FC) [7] | fold change (FC) [8] | fold change (FC) [13] | fold change (FC) [14] | fold change (FC) [16] | fold change (FC) [17] | also measured |
| --- | --- | --- | --- | --- | --- | --- | --- | --- | --- | --- | --- | --- | --- | --- | --- | --- | --- | --- | --- | --- |
| Cc1cc(C)c(-c2cc(NC(=O)CSc3nnc4c(n3)[nH]c3ccccc34)n(-c3ccccc3)n2)cc1C | 68 | 66 | 1.8 | 1 | 24.1 | 101 | 87 | Active | Active | – | – | 5 | 125 | 3.4 | 101 | 3.4 | 125 | 1.5 | 9.2 | – |
| Cc1cc(C)c(-c2cc(NC(=O)CSc3n[nH]c(C4CC4)n3)n(-c3ccccc3)n2)cc1C | 49 | 62 | 1.9 | 1 | 71 | 95 | – | Active | Active | – | – | 3 | 101 | 1 | 11 | 1 | 36 | 1 | 1 | – |
| Cc1cc(C)c(-c2cc(NC(=O)CSCC(=O)c3ccc4c(c3)Cc3ccccc3-4)n(-c3ccccc3)n2)cc1C | – | 64 | 1.7 | 1.1 | 23.1 | 105 | – | Active | Active | 108 | – | 8 | 37 | 0.4 | 14 | 1 | 34 | 2.4 | 1.3 | Activity at 0.5 h [20]: 69% |
| Cc1cc(C)c(-c2cc(NC(=O)CSCC(=O)N3c4ccccc4CCc4ccccc43)n(-c3ccccc3)n2)cc1C | 50 | 62 | 1.8 | 1 | 36.9 | 88 | 83 | Active | Active | – | – | 13 | 530 | 5 | 41 | 10 | 353 | 3.8 | 3.7 | – |
